These results are taken from ChEMBL document CHEMBL4354820, “Optimizing Targeted Inhibitors of P-Glycoprotein Using Computational and Structure-Guided Approaches” (J Med Chem, 2019).

Series [1] has as its target T1, ATP-dependent translocase ABCB1 (Homo sapiens, UniProt P08183). Briefly: Inhibition of P-gp overexpressed in human DU145-TxR cells assessed as increase in cellular accumulation of calcein AM at 2 uM pretreated followed by calcein AM addition by fluorescence imaging analysis. Type of series: cell-based. Summed up: (§1)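 Confluent DU145TXR monolayers in phenol red-free RPMI 1640 given 2 μM inhibitor (DMSO vehicle) and 1 μg mL−1 calcein AM, either added together or after a 6 h inhibitor-only preincubation at 37 °C. Calcein fluorescence (ex 485 / em 535 nm) read over 60 min at 20 min intervals. Six replicates, at least two independent experiments.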

In series [2] the target is T1, ATP-dependent translocase ABCB1. Briefly: Reversal of P-gp mediated multidrug resistance in human DU145-TxR cells overexpressing P-gp assessed as potentiation of paclitaxel-induced cytotoxicity by measuring fold reduction paclitaxel IC50 at 7 uM after 48 hrs by MTT assay relative to paclitaxel alone. Format: cell-based. In outline: (§2)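 DU145TXR cells seeded at 3000 per well, 24 h later treated 48 h with paclitaxel alone or with 3, 5, 7 or 10 μM inhibitor in complete medium (DMSO vehicle). MTT 4 h, formazan dissolved in DMSO, A570 read, background subtracted, viability relative to DMSO. IC50 by four-parameter nonlinear fit; eight replicates, at least two experiments. Fold values compare paclitaxel alone or with parent inhibitor.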
On the technique in general: Tetrazolium assays rely on reduction of a dye to a coloured formazan, in cell work by metabolically active cells.

The target is the same in series [3]. Briefly: Reversal of P-gp mediated multidrug resistance in human DU145-TxR cells overexpressing P-gp assessed as potentiation of paclitaxel-induced cytotoxicity by measuring fold reduction paclitaxel IC50 at 5 uM after 48 hrs by MTT assay relative to paclitaxel alone. Type of series: cell-based. Summed up:
as §2

Series [4] shares this target. Briefly: Reversal of P-gp mediated multidrug resistance in human DU145-TxR cells overexpressing P-gp assessed as potentiation of paclitaxel-induced cytotoxicity by measuring fold reduction paclitaxel IC50 at 3 uM after 48 hrs by MTT assay relative to paclitaxel alone. Type of series: cell-based. In outline:
as §2

The target is the same in series [5]. Briefly: Reversal of P-gp mediated multidrug resistance in human DU145-TxR cells overexpressing P-gp assessed as potentiation of paclitaxel-induced cytotoxicity by measuring fold reduction paclitaxel IC50 at 3 uM after 48 hrs by MTT assay relative to parent compound. Type of series: cell-based. In outline:
as §2

The target is the same in series [6]. Description: Reversal of P-gp mediated multidrug resistance in human DU145-TxR cells overexpressing P-gp assessed as potentiation of paclitaxel-induced cytotoxicity by measuring fold reduction paclitaxel IC50 at 10 uM after 48 hrs by MTT assay relative to paclitaxel alone. Type of series: cell-based. In outline:
as §2

For series [7] the target is unchanged. Description: Reversal of P-gp mediated multidrug resistance in human DU145-TxR cells overexpressing P-gp assessed as potentiation of paclitaxel-induced cytotoxicity by measuring fold reduction paclitaxel IC50 at 5 uM after 48 hrs by MTT assay relative to parent compound. Type of series: cell-based. Summed up: as §2
The target is the same in series [8]. Briefly: Reversal of P-gp mediated multidrug resistance in human DU145-TxR cells overexpressing P-gp assessed as potentiation of paclitaxel-induced cytotoxicity by measuring fold reduction paclitaxel IC50 at 7 uM after 48 hrs by MTT assay relative to parent compound. Format: cell-based. Summed up: as §2
For series [9] the target is unchanged. Description: Reversal of P-gp mediated multidrug resistance in human DU145-TxR cells overexpressing P-gp assessed as potentiation of paclitaxel-induced cytotoxicity by measuring fold reduction paclitaxel IC50 at 10 uM after 48 hrs by MTT assay relative to parent compound. Type of series: cell-based. Summed up:
as §2

For series [10] the target is unchanged. Description: Inhibition of P-gp overexpressed in human DU145-TxR cells assessed as increase in cellular accumulation of calcein AM at 2 uM preincubated for 6 hrs followed by calcein AM addition by fluorescence imaging analysis. Format: cell-based. In outline: as §1
Series [11] deals with T2, P-glycoprotein (ABCB1, mouse MDR3) ATPase (Mus musculus, UniProt P21447). Description: Inhibition of verampil-stimulated ATPase hydrolysis in recombinant mouse MDR3 expressed in Pichia pastoris measured after 30 mins in presence of NADH by coupled enzyme assay (reference value: 100 +/- 8 %). Also noted: scale not given: the % may be the effect or the level left. The conditions noted are these: recombinant mouse MDR3 (P-gp) expressed in Pichia pastoris.

In series [12] the target is T2, P-glycoprotein (ABCB1, mouse MDR3) ATPase. Description: Effect on basal ATPase hydrolysis of recombinant mouse MDR3 expressed in Pichia pastoris measured after 30 mins in presence of NADH by coupled enzyme assay (reference value: 100 +/- 7 %). Details: scale not given: the % may be the effect or the level left; call rule not given here. The conditions noted are these: recombinant mouse MDR3 (P-gp) expressed in Pichia pastoris, read-out: Activity.

For series [13], the target named is T1, ATP-dependent translocase ABCB1. Description: Ratio of inhibition of P-gp overexpressed in human DU145-TxR cells assessed as increase in intracellular compound accumulation after 2.5 hrs in presence of tariquidar by LC-MS/MS analysis to Inhibition of P-gp overexpressed in human DU145-TxR cells assessed as decrease in intracellular compound accumulation after 2.5 hrs in absence of tariquidar by LC-MS/MS analysis. Format: cell-based. In outline: (§3)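 P-gp-overexpressing DU145TXR cells exposed to test compounds with or without tariquidar. Intracellular compound measured by LC–MS/MS, with daunorubicin as a transported-substrate control. Ratio is accumulation with tariquidar divided by accumulation without.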

Series [14] deals with T3, P-glycoprotein (ABCB1, MDR1) ATPase (Homo sapiens, UniProt P08183). Description: Inhibition of verampil-stimulated ATPase hydrolysis in recombinant human MDR1 expressed in Pichia pastoris measured after 30 mins in presence of NADH by coupled enzyme assay (reference value: 100 +/- 6 %). Details: scale not given: the % may be the effect or the level left. Particulars: recombinant human MDR1 (P-gp) expressed in Pichia pastoris.

Series [15] has as its target T3, P-glycoprotein (ABCB1, MDR1) ATPase. Briefly: Effect on basal ATPase hydrolysis of recombinant human MDR1 expressed in Pichia pastoris measured after 30 mins in presence of NADH by coupled enzyme assay (reference value: 100 +/- 5 %). Particulars: recombinant human MDR1 (P-gp) expressed in Pichia pastoris, read-out: Activity. Also noted: scale not given: the % may be the effect or the level left.

The target in series [16] is P-glycoprotein 1 Abcb1a (Mus musculus). Briefly: Inhibition of spin-labelled adenine nucleotide interaction with mouse MDR3 P-gp expressed in Escherichia coli BL21 (DE3) assessed as apparent dissociation constant by ESR analysis (reference value: 36.5 +/- 3.6 uM).
Series [17] has as its system P-glycoprotein 1 Abcb1a (Mus musculus). Description: Inhibition of 2',3'-(2,2,5,5,-tetramethyl-3-pyrroline-l-oxyl-3-carboxylic acid ester)ATP interaction with mouse MDR3 P-gp expressed in Escherichia coli BL21 (DE3) assessed as reduction in ATP binding from 2 to 1 of nucleotide to mol of protein by ESR analysis (reference value: 1.8 +/- 0.1).
Series [18] deals with T2, P-glycoprotein (ABCB1, mouse MDR3) ATPase. Description: Effect on verampil-mediated ATPase hydrolysis of recombinant mouse MDR3 expressed in Pichia pastoris measured after 30 mins in presence of NADH by coupled enzyme assay (reference value: 100 +/- 8 %). Particulars: recombinant mouse MDR3 (P-gp) expressed in Pichia pastoris, read-out: Activity. Also noted: scale not given: the % may be the effect or the level left.

For series [19], the target named is T1, ATP-dependent translocase ABCB1. Briefly: Inhibition of P-gp overexpressed in human DU145-TxR cells assessed as increase in intracellular compound accumulation after 2.5 hrs in presence of tariquidar by LC-MS/MS analysis. Type of series: cell-based. In outline:
as §3

Series [20] has as its target T3, P-glycoprotein (ABCB1, MDR1) ATPase. Description: Basal ATPase hydrolysis in recombinant human MDR1 expressed in Pichia pastoris measured after 30 mins in presence of NADH by coupled enzyme assay (reference value: 100 +/- 5 %). Details: scale not given: the % may be the effect or the level left. Particulars: recombinant human MDR1 (P-gp) expressed in Pichia pastoris.

Series [21] concerns the target T2, P-glycoprotein (ABCB1, mouse MDR3) ATPase. Briefly: Stimulation of verampil-mediated ATPase hydrolysis in recombinant mouse MDR3 expressed in Pichia pastoris measured after 30 mins in presence of NADH by coupled enzyme assay (reference value: 100 +/- 8 %). Details: scale not given: the % may be the effect or the level left. The conditions noted are these: recombinant mouse MDR3 (P-gp) expressed in Pichia pastoris, read-out: Activity.

Each structure is given as a SMILES string. pKd: −log10 of the molar value.

T2 sequence (P21447 whole entry): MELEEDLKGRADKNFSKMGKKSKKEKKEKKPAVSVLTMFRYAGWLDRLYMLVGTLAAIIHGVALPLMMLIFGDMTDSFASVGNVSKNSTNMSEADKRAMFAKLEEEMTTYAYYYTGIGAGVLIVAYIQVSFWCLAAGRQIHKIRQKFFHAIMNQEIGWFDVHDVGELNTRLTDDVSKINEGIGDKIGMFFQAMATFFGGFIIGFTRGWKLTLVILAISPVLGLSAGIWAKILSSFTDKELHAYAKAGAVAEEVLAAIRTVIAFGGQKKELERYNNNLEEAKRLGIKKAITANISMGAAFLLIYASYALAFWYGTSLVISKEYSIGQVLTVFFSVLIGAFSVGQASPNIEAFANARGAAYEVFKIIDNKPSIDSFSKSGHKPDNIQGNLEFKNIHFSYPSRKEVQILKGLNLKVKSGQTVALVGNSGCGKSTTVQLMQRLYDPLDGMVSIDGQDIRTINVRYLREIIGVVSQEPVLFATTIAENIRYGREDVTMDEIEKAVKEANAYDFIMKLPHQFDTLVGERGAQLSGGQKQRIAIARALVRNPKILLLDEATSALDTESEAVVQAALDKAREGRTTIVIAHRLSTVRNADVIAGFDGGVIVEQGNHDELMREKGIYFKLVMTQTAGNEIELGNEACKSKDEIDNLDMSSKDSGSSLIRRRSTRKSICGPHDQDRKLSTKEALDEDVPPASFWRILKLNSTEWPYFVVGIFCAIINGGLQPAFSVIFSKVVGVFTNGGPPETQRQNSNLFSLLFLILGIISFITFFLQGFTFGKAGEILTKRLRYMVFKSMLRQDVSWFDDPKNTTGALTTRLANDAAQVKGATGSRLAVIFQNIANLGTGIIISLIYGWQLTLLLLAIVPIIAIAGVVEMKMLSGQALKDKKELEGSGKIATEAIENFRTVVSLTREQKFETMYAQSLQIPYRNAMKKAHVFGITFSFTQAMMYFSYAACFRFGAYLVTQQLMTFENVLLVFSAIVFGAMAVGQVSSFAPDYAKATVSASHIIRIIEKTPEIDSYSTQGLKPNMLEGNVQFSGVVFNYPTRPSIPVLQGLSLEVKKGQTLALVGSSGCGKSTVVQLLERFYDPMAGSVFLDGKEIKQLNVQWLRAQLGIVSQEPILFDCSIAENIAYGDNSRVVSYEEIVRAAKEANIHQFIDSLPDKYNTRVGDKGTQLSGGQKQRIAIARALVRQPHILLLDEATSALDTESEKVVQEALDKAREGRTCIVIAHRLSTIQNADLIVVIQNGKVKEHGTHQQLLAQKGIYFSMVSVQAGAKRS
T1 sequence (P08183 whole entry): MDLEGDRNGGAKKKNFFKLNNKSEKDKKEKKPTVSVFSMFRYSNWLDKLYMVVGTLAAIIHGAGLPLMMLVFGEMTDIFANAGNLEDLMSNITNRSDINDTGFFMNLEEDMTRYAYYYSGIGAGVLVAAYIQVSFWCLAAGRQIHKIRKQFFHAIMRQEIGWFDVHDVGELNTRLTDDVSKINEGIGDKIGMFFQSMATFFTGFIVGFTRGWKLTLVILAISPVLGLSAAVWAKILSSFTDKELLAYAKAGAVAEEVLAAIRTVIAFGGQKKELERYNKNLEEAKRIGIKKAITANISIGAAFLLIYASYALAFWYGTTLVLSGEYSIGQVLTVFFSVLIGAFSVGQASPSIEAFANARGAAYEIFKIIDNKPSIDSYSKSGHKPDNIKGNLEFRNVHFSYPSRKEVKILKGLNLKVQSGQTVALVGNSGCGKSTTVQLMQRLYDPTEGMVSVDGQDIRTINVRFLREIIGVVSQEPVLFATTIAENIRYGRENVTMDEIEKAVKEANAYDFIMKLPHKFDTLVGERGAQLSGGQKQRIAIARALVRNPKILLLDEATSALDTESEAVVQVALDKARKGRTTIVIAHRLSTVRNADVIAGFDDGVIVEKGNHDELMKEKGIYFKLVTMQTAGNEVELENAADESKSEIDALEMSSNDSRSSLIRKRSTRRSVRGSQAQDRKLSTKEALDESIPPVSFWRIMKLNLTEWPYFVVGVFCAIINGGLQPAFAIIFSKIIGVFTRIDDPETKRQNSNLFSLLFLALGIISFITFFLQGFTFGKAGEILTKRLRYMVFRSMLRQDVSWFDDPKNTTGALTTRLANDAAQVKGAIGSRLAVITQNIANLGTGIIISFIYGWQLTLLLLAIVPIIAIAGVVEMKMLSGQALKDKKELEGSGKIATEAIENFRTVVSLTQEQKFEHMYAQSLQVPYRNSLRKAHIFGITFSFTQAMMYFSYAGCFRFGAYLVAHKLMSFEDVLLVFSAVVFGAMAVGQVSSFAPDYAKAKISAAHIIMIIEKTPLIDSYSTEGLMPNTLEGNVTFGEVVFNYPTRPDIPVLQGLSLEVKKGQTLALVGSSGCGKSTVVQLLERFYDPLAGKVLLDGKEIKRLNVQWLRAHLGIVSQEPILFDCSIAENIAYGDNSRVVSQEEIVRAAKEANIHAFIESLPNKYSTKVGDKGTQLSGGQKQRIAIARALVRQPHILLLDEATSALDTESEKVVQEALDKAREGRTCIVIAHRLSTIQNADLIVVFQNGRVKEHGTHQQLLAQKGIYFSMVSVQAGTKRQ
T3 sequence (P08183 whole entry): as above

The pKd is the negative decadic logarithm of the Kd, by convention in mol/L. As for `Cc1cc(C)c(-c2cc(NC(=O)CSCC(=O)N3c4ccccc4CCc4ccccc43)n(-c3ccccc3)n2)cc1C`, the “inhibition (INH)” value in [1] and in series [10] was “Active” throughout. The “fold change (FC)” value came to 353 in series [2]; 41 in series [3]; 13 in series [4]; 3.8 in series [5]; 530 in series [6]; 3.7 in series [7]. Besides, the “fold change (FC)” value in series [8] amounted to 10; in series [9], 5. Moreover, the Activity at 0.5 h was determined as 50% in [11], 88% in [12], 62% in series [14] and 83% in series [15]. Besides, the Ratio in series [13] worked out at 1. Moreover, the pKd in series [16] was 4.43. Further, the Activity in series [17] came to 1.8.

On to `Cc1cc(C)c(-c2cc(NC(=O)CSCC(=O)NCc3ccc(F)cc3)n(-c3ccccc3)n2)cc1C`, for which the “inhibition (INH)” value in series [1], in series [10] and in series [19] was “Active” throughout. The “fold change (FC)” value is 11 in series [2]; 5.6 in series [3]; 4.6 in series [4]; 1.4 in series [5]; 16 in series [6]; 0.5 in series [7]. Moreover, the “fold change (FC)” value was determined as 0.3 in [8] and 0.2 in [9]. The Activity at 0.5 h in series [18] amounted to 98%; in series [12] it was 143%; in series [14] it was 59%; in [15], 95%. Moreover, the Ratio in [13] was 1.3. Also, the negative-log Kd (pKd) in series [16] was 4.59. For the same compound, the Activity in series [17] stood at 1.9.

With `Cc1cc(C)c(-c2cc(NC(=O)CSCC(=O)c3ccc4c(c3)Cc3ccccc3-4)n(-c3ccccc3)n2)cc1C`, the “inhibition (INH)” value in series [1] and in series [10] was “Active” each time. Moreover, the “fold change (FC)” value in series [2] worked out at 34; in [3] it was 14; in series [4], 8; in series [5], 2.4; in [6] it was 37; in series [7], 1.3. Moreover, the “fold change (FC)” value in series [8] is listed as 1; in series [9], 0.4. Further, the Activity at 0.5 h amounted to 108% in series [18], 105% in [12], 64% in [14] and 69% in [20]. Moreover, the Ratio in series [13] came out at 1.1. For the same compound, in [16], the pKd is 4.64. In addition, the Activity in [17] was found to be 1.7.

Turning to `Cc1cc(C)c(-c2cc(NC(=O)CSc3nnc4c(n3)[nH]c3ccccc34)n(-c3ccccc3)n2)cc1C`, the “inhibition (INH)” value in [1] and in [10] was “Active” each time. The “fold change (FC)” value in series [2] was 125; in series [3], 101; in series [4], 5; in [5] it was 1.5; in series [6], 125; in series [7], 9.2. The “fold change (FC)” value in [8] and in [9] was 3.4 each time. Moreover, the Activity at 0.5 h in series [11] amounted to 68%; in series [12], 101%; in [14] it was 66%; in series [15], 87%. Besides, the Ratio in series [13] is 1. In [16], the pKd was 4.62. For the same compound, the Activity in series [17] stood at 1.8.

In the case of `COc1cc(NC(=O)CSCC(=O)Nc2cc(-c3cc(C)c(C)cc3C)nn2-c2ccccc2)cc(OC)c1OC`, the “inhibition (INH)” value in series [1], in series [10] and in series [19] was “Active” throughout. The “fold change (FC)” value was found to be 3312 in [2]; 1116 in series [3]; 11 in [4]; 3.4 in series [5]; 30286 in series [6]; 102 in series [7]. Moreover, the results for the “fold change (FC)” value in series [8] and in series [9] were 92 and 300, respectively. For the same compound, the Activity at 0.5 h in [21] is 194%; in series [14] it was 61%; in series [15] it was 89%. Further, the Ratio in [13] was 1.9. In [16], the pKd is 4.70. Moreover, the Activity in [17] worked out at 1.2.

Consider `Cc1cc(C)c(-c2cc(NC(=O)CSc3n[nH]c(C4CC4)n3)n(-c3ccccc3)n2)cc1C`, for which the “inhibition (INH)” value in series [1] and in series [10] was “Active” throughout. The “fold change (FC)” value in series [2] is listed as 36; in series [3] it was 11; in [4], 3; in [5] it was 1; in series [6], 101; in [7], 1. Further, the “fold change (FC)” value in series [8] and in series [9] was 1 in each case. Also, the Activity at 0.5 h in series [11] was found to be 49%; in series [12] it was 95%; in series [14] it was 62%. The Ratio in series [13] was 1. The pKd in [16] was 4.15. Also, the Activity in [17] came out at 1.9.
